Laboratory results as given in ChEMBL document CHEMBL5674889, “Enhanced JunD/RSK3 signalling due to loss of BRD4/FOXD3/miR-548d-3p axis determines BET inhibition resistance” (2020).
Activity calls are given as the source filed them.

Key:
BT-549 [1] = assay: Antiproliferative activity in human BT-549 cells assessed as reduction in cell growth at 1 uM by CCK-8 assay; format: functional, cell-based
MDA-MB-231 [2] = assay: Antiproliferative activity in human MDA-MB-231 cells assessed as reduction in cell growth at 1 uM by CCK-8 assay; format: functional, cell-based
MDA-MB-231 [3] = assay: Antiproliferative activity in human MDA-MB-231 cells assessed as reduced cell growth co-treated with GDC-0994 at 1 uM by CCK-8 assay; format: functional, cell-based
How it was run: (§1)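 MDA-MB-231 (DMEM + 10% FBS) or BT549 (RPMI-1640 + 10% FBS) seeded at 3000 cells/well and left to adhere overnight. Treated 48 h with the kinase inhibitors alone, combined, or together with JQ1. Growth measured by CCK-8 and normalized to the DMSO-treated control after background subtraction. Triplicates, mean ± SD, one-way ANOVA against JQ1 alone.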

BT-549 [4] = assay: Antiproliferative activity in human BT-549 cells assessed as reduced cell growth co-treated with GDC-0994 at 1 uM by CCK-8 assay; format: functional, cell-based; how it was run: as §1
MDA-MB-231 [5] = assay: Effect on human MDA-MB-231 cells assessed as decrease in RSK3 protein expression in the presence of GDC-0994 at 1 uM by Western blot analysis; format: functional, cell-based
MDA-MB-231 [6] = assay: Effect on human MDA-MB-231 cells assessed as JunD protein expression by Western blot analysis; format: functional, cell-based
MDA-MB-231 [7] = assay: Effect on human MDA-MB-231 cells assessed as RPS6KA2 protein expression by Western blot analysis; format: functional, cell-based
BT-549 [8] = assay: Effect on human BT-549 cells assessed as JunD protein expression by Western blot analysis; format: functional, cell-based
BT-549 [9] = assay: Effect on human BT-549 cells assessed as RPS6KA2 protein expression by Western blot analysis; format: functional, cell-based
BT-549 [10] = assay: Antiproliferative activity in human BT-549 cells assessed as cell viability at 1 uM by CCK-8 assay; format: functional, cell-based
MDA-MB-231 [11] = assay: Antiproliferative activity in human MDA-MB-231 cells assessed as cell growth at 1 uM by CCK-8 assay; format: functional, cell-based
How it was run: (§2)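 Cells grown in 10% FBS medium (DMEM for BT-474 and MDA-MB-231) and seeded at 3000 cells/well, adhering overnight. Exposed to 1 μM for 48 h, with DMSO as control. Growth read by CCK-8 as background-subtracted signal normalized to the DMSO control. Mean ± SD of triplicates.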

BT-474 = assay: Antiproliferative activity in human BT-474 cells assessed as cell growth at 1 uM by CCK-8 assay; format: functional, cell-based; how it was run: as §2
BT-549 [12] = assay: Antiproliferative activity in human BT-549 cells assessed as reduced cell growth co-treated with XMD8-92 at 1 uM by CCK-8 assay; format: functional, cell-based; how it was run: as §1
MDA-MB-231 [13] = assay: Effect on human MDA-MB-231 cells assessed as RSK3 protein expression in the presence of XMD8-92 at 1 uM by Western blot analysis; format: functional, cell-based
MDA-MB-231 [14] = assay: Antiproliferative activity in human MDA-MB-231 cells assessed as reduced cell growth co-treated with XMD8-92 at 1 uM by CCK-8 assay; format: functional, cell-based; how it was run: as §1
MDA-MB-231 [15] = assay: Effect on human MDA-MB-231 cells assessed as EGFR protein expression at 1 uM by Western blot analysis; format: functional, cell-based
BT-549 [16] = assay: Effect on human BT-549 cells assessed as suppression of tumor sphere formation at 1 uM by Tumor sphere assay; format: functional, cell-based
MDA-MB-231 [17] = assay: Induction of apoptosis in human MDA-MB-231 cells in the presence of osimertinib at 1 uM by flow cytometry analysis; format: functional, cell-based
How it was run: (§3)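 Cells given JQ1 and/or osimertinib, then stained with Annexin V-FITC plus propidium iodide (10 min, room temperature, dark; 1 × 10^6 cells/ml in binding buffer after two PBS washes) and analysed by flow cytometry; one-way ANOVA.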

MDA-MB-231 [18] = assay: Induction of apoptosis in human MDA-MB-231 cells assessed as caspase-3 cleavage in the presence of osimertinib at 1 uM by Western blotting analysis; format: functional, cell-based
MDA-MB-231 [19] = assay: Antiproliferative activity in human BRD4-knockdown MDA-MB-231 cells assessed as cell growth at 1 uM by CCK-8 assay; format: functional, cell-based
How it was run: (§4)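 Vector control or BRD4-knockdown cells, 3000/well, adhered overnight, then DMSO or osimertinib for 48 h; growth by CCK-8, normalized to DMSO-treated control. Triplicates, mean ± SD; one-way ANOVA, vehicle vs osimertinib in knockdown clones.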

MDA-MB-231 [20] = assay: Antiproliferative activity in human MDA-MB-231 cells assessed as inhibited cell growth at 1 uM by CCK-8 assay; format: functional, cell-based
MDA-MB-231 [21] = assay: Inhibition of cell migration in human MDA-MB-231 cells at 1 uM by transwell invasion assay; format: functional, cell-based
How it was run: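 Invasion assay: 1 × 10^5 cells seeded in Matrigel-coated upper Boyden chamber; lower chamber held serum-free medium with 100 nM LPA. After 24 or 48 h, invaded cells stained with crystal violet and counted.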

MDA-MB-231 [22] = assay: Antiproliferative activity in human MDA-MB-231 cells assessed as reduction in size of tumor sphere at 1 uM by Tumor sphere assay; format: functional, cell-based
MDA-MB-231 [23] = assay: Antitumor activity against human MDA-MB-231 cells xenografted in BALB/c nude mouse model assessed as reduction of tumor size in the presence of osimertinib at 35 mg/kg/day, sc administered every 2 days for 30 days; format: functional, organism-based; details: time 30.0 day
How it was run: (§5)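 MDA-MB-231 xenografts used 1 × 10^6 cells injected subcutaneously into female BALB/c nude mice (4–6 weeks). Animals were split into four groups (n = 7) at ~100 mm3: vehicle, osimertinib 10 mg/kg, 35 mg/kg agent, or the combination, each given every 2 days. Volume was measured by calliper as length × width²/2; tumours were weighed at end.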

BT-549 [24] = assay: Induction of apoptosis in human BT-549 cells in the presence of osimertinib at 1 uM by flow cytometry analysis; format: functional, cell-based; how it was run: as §3
BT-549 [25] = assay: Antiproliferative activity in human BRD4-knockdown BT-549 cells assessed as cell growth at 1 uM by CCK-8 assay; format: functional, cell-based; how it was run: as §4
BT-549 [26] = assay: Inhibition of cell migration in human BT-549 cells at 1 uM by transwell invasion assay; format: functional, cell-based
MDA-MB-231 [27] = assay: Antitumor activity against human MDA-MB-231 cells xenografted in BALB/c nude mouse model assessed as reduction of tumor weight in the presence of osimertinib at 35 mg/kg/day, sc administered every 2 days for 30 days; format: functional, organism-based; details: time 30.0 day; how it was run: as §5
MDA-MB-231 [28] = assay: Effect on human MDA-MB-231 cells assessed as suppression of tumor sphere formation at 1 uM by Tumor sphere assay; format: functional, cell-based
BT-549 [29] = assay: Antiproliferative activity in human BT-549 cells assessed as reduction in size of tumor sphere at 1 uM by Tumor sphere assay; format: functional, cell-based

C[S+]([O-])c1ccc(-c2nc(-c3ccc(F)cc3)c(-c3ccncc3)[nH]2)cc1 (stereo not drawn)
active: Activity (BT-549 [1]) | Activity (MDA-MB-231 [2])

CCOc1cc(N2CCC(O)CC2)ccc1Nc1ncc2c(n1)N(C)c1ccccc1C(=O)N2C
active: Activity (MDA-MB-231 [3]) | Activity (BT-549 [4]) | Activity (MDA-MB-231 [5])

COc1cc2c(cc1-c1c(C)noc1C)ncc1[nH]c(=O)n([C@H](C)c3ccccn3)c12
active: Activity (MDA-MB-231 [6]) | Activity (MDA-MB-231 [7]) | Activity (BT-549 [8]) | Activity (BT-549 [9]) | Activity (BT-549 [10])

CCNC(=O)C[C@@H]1N=C(c2ccc(Cl)cc2)c2cc(OC)ccc2-n2c(C)nnc21
active: Activity (MDA-MB-231 [6]) | Activity (MDA-MB-231 [7]) | Activity (BT-549 [8]) | Activity (BT-549 [9]) | Activity (BT-549 [10])

Oc1c(F)cc(-c2cnccc2-c2ccc(N3CCOCC3)cc2)cc1F
active: Activity (MDA-MB-231 [11]) | Activity (BT-474)

CN1CCN(c2ccc(-c3ccncc3-c3cc(F)c(O)c(F)c3)cc2)CC1
active: Activity (MDA-MB-231 [11]) | Activity (BT-474)

Cn1nccc1Nc1nccc(-c2ccn([C@H](CO)c3ccc(Cl)c(F)c3)c(=O)c2)n1
active: Activity (BT-549 [12]) | Activity (MDA-MB-231 [13]) | Activity (MDA-MB-231 [14]) | Activity (MDA-MB-231 [15])

C=CC(=O)Nc1cc(Nc2nccc(-c3cn(C)c4ccccc34)n2)c(OC)cc1N(C)CCN(C)C
active: Activity (BT-549 [16]) | Activity (MDA-MB-231 [17]) | Activity (MDA-MB-231 [18]) | Activity (MDA-MB-231 [19]) | Activity (MDA-MB-231 [20]) | inhibition (MDA-MB-231 [21]) | Activity (BT-549 [10]) | Activity (MDA-MB-231 [22]) | Activity (MDA-MB-231 [23]) | Activity (BT-549 [24]) | Activity (BT-549 [25]) | inhibition (BT-549 [26]) | Activity (MDA-MB-231 [27]) | Activity (MDA-MB-231 [28]) | Activity (BT-549 [29])
